The source of these data is ChEMBL document CHEMBL1134569, “Synthesis and in vitro and in vivo antimalarial activity of new 4-anilinoquinolines” (J Med Chem, 2001).

Series [1] can be described thus: Cytotoxicity upon MPMs (mouse peritoneal macrophages) at 3.1 uM conc.;NT=No Toxicity. Summed up:
(§1)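 Mouse peritoneal macrophages harvested 48 h after potato-starch stimulation and seeded at 30000 cells/well. After 24 h, washed and exposed to 2-fold drug dilutions in RPMI + 5% FCS (final DMSO below 0.5%) at 37 °C, 5% CO₂, for 7 days. Toxicity scored microscopically as toxic or not versus untreated controls.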

Series [2] in a line: Cytotoxicity upon MRC-5 cells (diploid embryonic lung cell line) at 3.1 uM. Format: cell-based, MRC5. The conditions noted are these: human. Summed up: (§2)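 MRC-5 human diploid embryonic lung cells seeded at 5000/well, washed after 24 h, then given 2-fold drug dilutions in RPMI + 5% FCS (final DMSO below 0.5%). Incubated at 37 °C, 5% CO₂, for 7 days. MTT read-out at 540 nm, scored as percent absorbance reduction versus untreated controls.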

A short description of series [3]: Cytotoxicity upon MPMs (mouse peritoneal macrophages) at 12.5 uM conc.;NT=No Toxicity. Put shortly:
as §1

The nature of series [4]: Cytotoxicity upon MRC-5 cells (diploid embryonic lung cell line) at 6.3 uM. The series is classed as cell-based, MRC5. The conditions noted are these: human. Summed up: as §2
The nature of series [5]: Cytotoxicity upon MPMs (mouse peritoneal macrophages) at 6.3 uM. Summed up: as §1
The nature of series [6]: Cytotoxicity upon MRC-5 cells (diploid embryonic lung cell line) at 12.5 uM. Format: cell-based, MRC5. The following applies: human. Summed up:
as §2

A further series deals with Plasmodium falciparum. As to the kind of experiment: Inhibitory activity against chloroquine-resistant Plasmodium falciparum FcB1R. Format: functional, organism-based. The following applies: Plasmodium falciparum.
Series [7] can be described thus: Cytotoxicity upon MPMs (mouse peritoneal macrophages) at 8 uM. Put shortly:
as §1

Series [8] is described as follows: Cytotoxicity upon MRC-5 cells (diploid embryonic lung cell line) at 1 uM. Format: cell-based, MRC5. The conditions noted are these: human. Summed up: as §2
Series [9] can be described thus: Cytotoxicity upon MRC-5 cells (diploid embryonic lung cell line) at 32 uM. Format: cell-based, MRC5. The conditions noted are these: human. Put shortly:
as §2

The nature of series [10]: Cytotoxicity upon MPMs (mouse peritoneal macrophages) at 2 uM. Summed up:
as §1

A short description of series [11]: Cytotoxicity upon MRC-5 cells (diploid embryonic lung cell line) at 8 uM. Format: cell-based, MRC5. The conditions noted are these: human. Summed up:
as §2

A short description of series [12]: Cytotoxicity upon MPMs (mouse peritoneal macrophages) at 32 uM. Put shortly:
as §1

Series [13] can be described thus: Cytotoxicity upon MRC-5 cells (diploid embryonic lung cell line) at 25 uM conc. The following applies: human. The series is classed as cell-based, MRC5. Summed up: as §2
A short description of series [14]: Cytotoxicity upon MRC-5 cells (diploid embryonic lung cell line) at 1.6 uM conc. The series is classed as cell-based, MRC5. The following applies: human. Put shortly:
as §2

The term IC50 denotes the concentration that gives 50% inhibition. Read a high IC50 as lower potency.

A value given as a limit tells only on which side of the number the result lay.

Consider `O=CNc1cc(CO)cc(Nc2ccnc3cc(Cl)ccc23)c1`, for which the NT result in series [1], in series [3] and in series [5] was “Cytotoxicity upon MPMs at 6.3 uM” each time. Further, in series [2], the cytotoxicity at 3.1 µM was 0%. This compound also came in with a cytotoxicity at 6.3 µM in [4] of 0%. Besides, the cytotoxicity at 12.5 µM in series [6] amounted to 0%. Besides, the IC50 with Plasmodium falciparum was found to be 360 nM.

Turning to `CN1CCN(CC(=O)Nc2cc(CO)cc(Nc3ccnc4cc(Cl)ccc34)c2)CC1`, the NT result in [1], in series [3] and in series [5] was “Cytotoxicity upon MPMs at 6.3 uM” each time. In [2], this compound displayed a cytotoxicity at 3.1 µM of 0%. Moreover, the cytotoxicity at 6.3 µM in series [4] amounted to 0%. For the same compound, the cytotoxicity at 12.5 µM in [6] was 0%. This compound also yielded an IC50 in the series on Plasmodium falciparum of 344 nM.

Consider `O=C(CN1CCCCC1)Nc1cc(CN2CCN(C(c3ccccc3)c3ccccc3)CC2)cc(Nc2ccnc3cc(Cl)ccc23)c1`, for which the Cytotoxicity entry in series [7] and in series [12] was “Cytotoxicity upon MPMs at 32 uM” each time. The compound also registered a cytotoxicity at 1 µM in series [8] of 87%. Further, the cytotoxicity at 32 µM in series [9] came to 98%. For the same compound, the NT result in series [10] is given as “Cytotoxicity upon MPMs at 2 uM”. In series [11], this compound returned a cytotoxicity at 8 µM of 97%. The IC50 in the series on Plasmodium falciparum turned out to be 12.5 nM.

In [13], `O=C(CN1CCCCC1)Nc1cc(COC(=O)CCCCN2CCCC2)cc(Nc2ccnc3cc(Cl)ccc23)c1` came in with a cytotoxicity at 25 µM of 82%. The same compound came in with a cytotoxicity at 1.6 µM in series [14] of 0%. In addition, the NT result in [3], in series [10] and in [5] was “Cytotoxicity upon MPMs at 2 uM” throughout. This compound also returned a cytotoxicity at 6.3 µM in series [4] of 83%. Further, 23 nM corresponded to half-maximal inhibition in the series with Plasmodium falciparum (IC50).

Consider `O=C(CN1CCOCC1)Nc1cc(CO)cc(Nc2ccnc3cc(Cl)ccc23)c1`, for which the NT result in series [1], in series [3] and in series [5] was “Cytotoxicity upon MPMs at 6.3 uM” each time. The same compound showed a cytotoxicity at 3.1 µM in series [2] of 0%. Also, the cytotoxicity at 6.3 µM in series [4] was determined as 0%. Also, in series [6], the cytotoxicity at 12.5 µM was found to be 0%. Moreover, in the series on Plasmodium falciparum, the IC50 was above 1000 nM.

On to `O=C(CO)Nc1cc(CO)cc(Nc2ccnc3cc(Cl)ccc23)c1`, for which the NT result in series [1], in series [3] and in series [5] was “Cytotoxicity upon MPMs at 6.3 uM” each time. In series [2], this compound came in with a cytotoxicity at 3.1 µM of 0%. For the same compound, in series [4], the cytotoxicity at 6.3 µM amounted to 0%. The compound also gave a cytotoxicity at 12.5 µM in series [6] of 0%. The same compound displayed an IC50 in the series on Plasmodium falciparum above 1000 nM.

As to `CC1CCN(CCCCCCCC(=O)Nc2cc(CO)cc(Nc3ccnc4cc(Cl)ccc34)c2)CC1`, the NT entry in series [1], in series [3] and in series [5] was “Cytotoxicity upon MPMs at 6.3 uM” in each case. For the same compound, the cytotoxicity at 3.1 µM in series [2] came out at 0%. For the same compound, in series [4], the cytotoxicity at 6.3 µM turned out to be 0%. The compound further gave a cytotoxicity at 12.5 µM in series [6] of 0%. Besides, in the series with Plasmodium falciparum, 308 nM corresponded to half-maximal inhibition (IC50).

For the compound `O=C(C[n+]1ccccc1)Nc1cc(CO)cc(Nc2ccnc3cc(Cl)ccc23)c1.[Cl-]`, the NT entry in [1], in series [3] and in [5] was “Cytotoxicity upon MPMs at 6.3 uM” each time. In addition, the cytotoxicity at 3.1 µM in [2] came out at 0%. Besides, in [4], the cytotoxicity at 6.3 µM was 0%. Moreover, in series [6], the cytotoxicity at 12.5 µM is 0%. Further, 927 nM corresponded to half-maximal inhibition with Plasmodium falciparum (IC50).

`O=C(CN1CCCCC1)Nc1cc(CN2CCC(O)CC2)cc(Nc2ccnc3cc(Cl)ccc23)c1`: the Cytotoxicity entry in series [7] and in [12] was “Cytotoxicity upon MPMs at 32 uM” each time. The cytotoxicity at 1 µM in series [8] was determined as 0%. For the same compound, in series [9], the cytotoxicity at 32 µM is 100%. The NT result in [10] is given as “Cytotoxicity upon MPMs at 2 uM”. The cytotoxicity at 8 µM in series [11] was 100%. Moreover, 6.5 nM corresponded to half-maximal inhibition with Plasmodium falciparum (IC50).

Consider `O=C(CNCc1ccccc1)Nc1cc(CO)cc(Nc2ccnc3cc(Cl)ccc23)c1`, for which the NT result in [1], in series [3] and in series [5] was “Cytotoxicity upon MPMs at 6.3 uM” in each case. This compound showed a cytotoxicity at 3.1 µM in [2] of 0%. Further, the cytotoxicity at 6.3 µM in [4] is 0%. The compound further showed a cytotoxicity at 12.5 µM in series [6] of 0%. Further, the IC50 in the series on Plasmodium falciparum worked out at 193 nM.

In turn, `Nc1cc(CO)cc(Nc2ccnc3cc(Cl)ccc23)c1` registered a cytotoxicity at 1.6 µM in [14] of 0%. Also, the NT result in series [1], in series [3], in [10] and in [5] was “Cytotoxicity upon MPMs at 2 uM” throughout. The compound further returned a cytotoxicity at 3.1 µM in series [2] of 0%. In addition, the cytotoxicity at 6.3 µM in [4] was found to be 0%. For the same compound, the cytotoxicity at 12.5 µM in series [6] came out at 0%. The compound also had an IC50 in the series with Plasmodium falciparum of 279 nM.

In the case of `O=C(Nc1cc(CO)cc(Nc2ccnc3cc(Cl)ccc23)c1)c1ccccc1`, the NT result in [1], in series [3] and in [5] was “Cytotoxicity upon MPMs at 6.3 uM” in each case. This compound also returned a cytotoxicity at 3.1 µM in series [2] of 0%. In series [4], this compound had a cytotoxicity at 6.3 µM of 0%. In series [6], the cytotoxicity at 12.5 µM was 0%. The compound further returned an IC50 in the series on Plasmodium falciparum above 1000 nM.

Consider `Nc1ccn(CC(=O)Nc2cc(CO)cc(Nc3ccnc4cc(Cl)ccc34)c2)n1`, for which the NT entry in [1], in series [3] and in series [5] was “Cytotoxicity upon MPMs at 6.3 uM” each time. In addition, the cytotoxicity at 3.1 µM in series [2] was determined as 0%. Besides, in series [4], the cytotoxicity at 6.3 µM is 0%. Moreover, the cytotoxicity at 12.5 µM in [6] came out at 0%. The same compound returned an IC50 in the series on Plasmodium falciparum of 806 nM.

`O=C(CN1CCCCC1)Nc1cc(CNC(c2ccccc2)c2ccccc2)cc(Nc2ccnc3cc(Cl)ccc23)c1`: the Cytotoxicity result in [7] and in series [12] was “Cytotoxicity upon MPMs at 32 uM” throughout. The cytotoxicity at 1 µM in series [8] turned out to be 0%. The cytotoxicity at 32 µM in series [9] worked out at 100%. For the same compound, the NT result in series [10] is “Cytotoxicity upon MPMs at 2 uM”. The cytotoxicity at 8 µM in [11] came out at 100%. For the same compound, the IC50 in the series with Plasmodium falciparum was determined as 9.1 nM.

Compound `O=C(CN1CCCCC1)Nc1cc(COC(=O)CN2CCCCC2)cc(Nc2ccnc3cc(Cl)ccc23)c1` yielded a cytotoxicity at 25 µM in [13] of 93%. Also, in [14], the cytotoxicity at 1.6 µM came out at 0%. For the same compound, the cytotoxicity at 6.3 µM in series [4] came to 0%. In the series on Plasmodium falciparum, this compound returned an IC50 of 54 nM.

In the case of `CN(C)CCN(C)Cc1cc(NC(=O)CN2CCCCC2)cc(Nc2ccnc3cc(Cl)ccc23)c1`, the Cytotoxicity entry in [7] and in series [12] was “Cytotoxicity upon MPMs at 32 uM” in each case. Also, in series [8], the cytotoxicity at 1 µM came out at 43%. In addition, the cytotoxicity at 32 µM in [9] was found to be 100%. Also, the NT result in series [10] was “Cytotoxicity upon MPMs at 2 uM”. In addition, in series [11], the cytotoxicity at 8 µM stood at 100%. The compound also registered an IC50 in the series with Plasmodium falciparum of 5 nM.

For the compound `CC1CCN(CCCCCC(=O)Nc2cc(CO)cc(Nc3ccnc4cc(Cl)ccc34)c2)CC1`, the NT entry in series [1], in [3] and in [5] was “Cytotoxicity upon MPMs at 6.3 uM” throughout. The same compound yielded a cytotoxicity at 3.1 µM in series [2] of 0%. This compound also displayed a cytotoxicity at 6.3 µM in series [4] of 0%. In series [6], this compound yielded a cytotoxicity at 12.5 µM of 0%. Moreover, the IC50 in the series on Plasmodium falciparum came out at 304 nM.

On to `CC(C)(C)NCC(=O)Nc1cc(CO)cc(Nc2ccnc3cc(Cl)ccc23)c1`, for which the NT entry in series [1], in [3] and in series [5] was “Cytotoxicity upon MPMs at 6.3 uM” throughout. Moreover, the cytotoxicity at 3.1 µM in series [2] is 0%. The compound also registered a cytotoxicity at 6.3 µM in [4] of 0%. In [6], this compound displayed a cytotoxicity at 12.5 µM of 0%. In addition, the midpoint of inhibition in the series with Plasmodium falciparum, the IC50, lay at 50.9 nM.

Regarding `O=C(CN1CCSC1)Nc1cc(CO)cc(Nc2ccnc3cc(Cl)ccc23)c1`, the NT entry in series [1], in series [3] and in series [5] was “Cytotoxicity upon MPMs at 6.3 uM” each time. In series [2], this compound had a cytotoxicity at 3.1 µM of 0%. The same compound came in with a cytotoxicity at 6.3 µM in [4] of 0%. Moreover, the cytotoxicity at 12.5 µM in [6] was 0%. Besides, in the series with Plasmodium falciparum, the IC50 was found to be 588 nM.

Consider `CC1CCN(CCCCC(=O)Nc2cc(CO)cc(Nc3ccnc4cc(Cl)ccc34)c2)CC1`, for which the NT entry in series [1], in series [3] and in [5] was “Cytotoxicity upon MPMs at 6.3 uM” in each case. In series [2], this compound displayed a cytotoxicity at 3.1 µM of 0%. Further, the cytotoxicity at 6.3 µM in [4] stood at 0%. The cytotoxicity at 12.5 µM in series [6] worked out at 0%. In the series with Plasmodium falciparum, this compound displayed an IC50 of 465 nM.
